Source: ChEMBL document CHEMBL1250446, “Novel targets for Huntington's disease in an mTOR-independent autophagy pathway” (Nat Chem Biol, 2008)
Active and inactive are the calls of the source. The rule behind the calls is not given here.

Assays:
HeLa = assay: Induction of autophagy in human HeLa cells expressing EGFP-LC3 assessed as increase in LC3-2 level at 400 nM; format: functional, cell-based
COS-7 [1] = assay: Induction of autophagy in african green monkey COS7 cells expressing EGFP-Atg5 assessed as increase in Atg5 level at 10 uM after 48 hrs by immunoblotting analysis; format: functional, cell-based; conditions: Chlorocebus aethiops
Summary of the method: (§1)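 COS-7 cells co-transfected 4 h with EGFP-Atg5 plus EGFP as transfection control (3:1 ratio), then treated. Atg5 level and cleavage assessed by immunoblotting.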

COS-7 [2] = assay: Induction of autophagy in african green monkey COS7 cells assessed as intracytosolic calcium concentration nu calpain activation assay; format: functional, cell-based; conditions: Chlorocebus aethiops
COS-7 [3] = assay: Induction of autophagy in african green monkey COS7 cells assessed as increase in steady state LC-3 positive vesicles at 2.5 uM after 2 hrs by immunofluorescence analysis; format: functional, cell-based; conditions: Chlorocebus aethiops
Summary of the method: (§2)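 COS-7 cells treated 2 h, fixed in 4% paraformaldehyde, then immunostained with anti-LC3 and Alexa-conjugated secondary antibodies. LC3-positive vesicles imaged by confocal microscopy (63x oil lens) at room temperature.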

COS-7 [4] = assay: Induction of autophagy in african green monkey COS7 cells assessed as increase in LC-3-2 positive vesicles at 2.5 uM after 2 hrs by immunofluorescence analysis n presence of 400 nM bafilomycin A1; format: functional, cell-based; conditions: Chlorocebus aethiops
COS-7 [5] = assay: Induction of autophagy in african green monkey COS7 cells expressing EGFP-HDQ74 assessed as EGFP-HDQ74 aggregation at 2.5 uM after 48 hrs in presence of 50 uM ALLM; format: functional, cell-based; conditions: Chlorocebus aethiops
Summary of the method: (§3)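 COS-7 cells transfected with EGFP-HDQ74 (1.5 μg/well) for 4 h, then exposed for the last 24 h of a 48 h post-transfection period. ALLM (50 μM) was added 15 min before thapsigargin. Cells fixed in 4% PFA with DAPI mount; ~200 EGFP-positive cells per sample scored blinded for aggregates. Triplicate, at least twice; odds ratios.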

PC-12 [6] = assay: Induction of autophagy in rat stable inducible PC12 cells expressing A53T alpha-synuclein assessed as A53T alpha-synuclein clearance at 2.5 uM after 24 hrs by densitometric analysis in presence of 50 uM ALLM; format: functional, cell-based
Summary of the method: (§4)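 Stable inducible PC12 line: A53T α-synuclein (HA-tagged) induced with 1 μg/ml doxycycline for 48 h, then switched off by doxycycline removal for 24 h during treatment. For ALLM (50 μM), 15 min pre-treatment. Anti-HA immunoblot, densitometry relative to actin; DMSO control.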

COS-7 [7] = assay: Effect on mTOR-signaling in african green monkey COS7 cells assessed as phospho-S6K at 2.5 uM by immunoblotting analysis; format: cell-based; conditions: Chlorocebus aethiops
Summary of the method: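 COS-7 cells exposed 24 h (0.2 μM rapamycin as positive control for mTOR inhibition); lysates immunoblotted for phospho-S6K, with densitometry of phospho-S6K relative to total S6K.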

COS-7 [8] = assay: Induction of autophagy in african green monkey COS7 cells assessed as increase in LC-3-2 positive vesicles at 2.5 uM after 2 hrs by immunofluorescence analysis; format: functional, cell-based; conditions: Chlorocebus aethiops; summary of the method: as §2
PC-12 [9] = assay: Induction of autophagy in rat stable inducible PC12 cells expressing A53T alpha-synuclein assessed as A53T alpha-synuclein clearance at 2.5 uM after 24 hrs by densitometric analysis; format: functional, cell-based; summary of the method: as §4
COS-7 [10] = assay: Induction of autophagy in african green monkey COS7 cells expressing EGFP-HDQ74 assessed as EGFP-HDQ74 aggregation at 2.5 uM after 48 hrs; format: functional, cell-based; conditions: Chlorocebus aethiops; summary of the method: as §3
COS-7 [11] = assay: Induction of autophagy in african green monkey COS7 cells expressing EGFP-Atg5 assessed as increase in Atg5 level at 2.5 uM after 48 hrs by immunoblotting analysis; format: functional, cell-based; conditions: Chlorocebus aethiops; summary of the method: as §1
SK-N-MC [12] = assay: Cytotoxicity against human SK-N-MC cells expressing EGFP-HDQ74 at 1 uM after 48 hrs; format: cell-based
SK-N-SH (Homo sapiens) = assay: Induction of autophagy in human SK-N-SH cells expressing EGFP-HDQ74 assessed as reduction in EGFP-HDQ74 aggregation at 1 uM after 48 hrs by densitometric analysis
Danio rerio [13] = species: Danio rerio; assay: Protection of neurodegeneration in zebrafish Huntington's disease model expressing EGFP-tagged huntingtin exon with EGFP-HDQ71 in rod photoreceptor assessed as decrease in […] aggregation at 3 uM
Danio rerio [14] = species: Danio rerio; assay: Protection of neurodegeneration in zebrafish Huntington's disease model expressing EGFP-tagged huntingtin exon with EGFP-HDQ71 in rod photoreceptor assessed as loss of rhodopsin expression at 3 uM
SK-N-MC [15] = assay: Induction of autophagy in Atg positive human SK-N-MC cells expressing EGFP-HDQ74 at 1 uM after 48 hrs; format: functional, cell-based
Danio rerio [16] = species: Danio rerio; assay: Protection of neurodegeneration in zebrafish Huntington's disease model expressing EGFP-tagged huntingtin exon with EGFP-HDQ71 in rod photoreceptor assessed as decrease in […] aggregation at 3 uM; format: functional, organism-based
Summary of the method: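 Transgenic zebrafish larvae raised in PTU to 3 d.p.f., then dark-reared 3–9 d.p.f. with drug in E3 medium (pH 7.2), refreshed daily. Fixed fish were cryosectioned at 12 μm and aggregates counted over 96 μm of the central eye. Means from 10 fish per group; ANOVA with Dunnett's test.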

Danio rerio [17] = species: Danio rerio; assay: Protection of neurodegeneration in zebrafish Huntington's disease model expressing EGFP-tagged huntingtin exon with EGFP-HDQ71 in rod photoreceptor assessed as induction of rhodopsin expression at 3 uM; format: functional, organism-based
Summary of the method: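 Zebrafish larvae dark-reared 3–9 d.p.f. with drug in E3, refreshed daily, then lysed in RIPA/DTT. Western blot with anti-rhodopsin (Zpr3, 1:1000), anti-Zpr1 and anti-EGFP antibodies; ECL detection.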

Mus musculus = species: Mus musculus; assay: Induction of autophagy in Atg deficient mouse […] expressing EGFP-HDQ74 at 1 uM after 48 hrs; format: functional
SK-N-SH [18] = assay: Induction of autophagy in human SK-N-SH cells expressing EGFP-HDQ74/m-calpain assessed as inhibition of EGFP-HDQ74 aggregation at 1 uM after 48 hrs; format: functional, cell-based
SK-N-SH [19] = assay: Induction of autophagy in human SK-N-SH cells expressing EGFP-HDQ74 assessed as reduction in EGFP-HDQ74 aggregation at 500 uM after 48 hrs by densitometric analysis; format: functional, cell-based
PC-12 [20] = assay: Induction of autophagy in rat stable inducible PC12 cells expressing A53T alpha-synuclein assessed as A53T alpha-synuclein clearance at 500 uM after 24 hrs by densitometric analysis; format: functional, cell-based
Summary of the method: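 Inducible PC12 A53T α-synuclein (HA) cells induced with 1 μg/ml doxycycline for 48 h. Doxycycline then removed for 24 h with compound or DMSO. Remaining protein measured by anti-HA immunoblot, densitometry relative to actin.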

COS-7 [21] = assay: Induction of autophagy in african green monkey COS7 cells expressing PLC-epsilon assessed as calpain activation at 2.5 uM after 30 mins by immunoblotting analysis; format: functional, cell-based; conditions: Chlorocebus aethiops
Summary of the method: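 Calpain activation in COS-7 after 30 min exposure, alongside 2.5 μM thapsigargin where applied; immunoblot of the active calpain small subunit.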

Q: Which Activity (HeLa) does the source give for `CO/C1=C\C(C)=C\[C@@H](C)[C@@H](O)[C@@H](C)C/C(C)=C/C=C/[C@H](OC)[C@@H]([C@@H](C)[C@@H](O)[C@H](C)[C@@]2(O)C[C@@H](O)[C@H](C)[C@@H](C(C)C)O2)OC1=O` here?
A: The Activity was “Active”.

Q: With `C/C=C(/C)C(=O)O[C@H]1C(C)=C2[C@H]([C@@H]1OC(=O)CCCCCCC)[C@@](C)(OC(C)=O)C[C@H](OC(=O)CCC)[C@@]1(O)[C@H]2OC(=O)[C@@]1(C)O` as the molecule, how does the Activity (COS-7 [1]) read?
A: The Activity was “Active”.

Q: And the Activity (COS-7 [2])?
A: Its Activity is “inactive”.

Q: What about the Activity (COS-7 [3]) of the same molecule?
A: The Activity was “Active”.

Q: What about the Activity (COS-7 [4]) of the same molecule?
A: Its Activity is “inactive”.

Q: And the Activity (COS-7 [5])?
A: Its Activity is “Active”.

Q: What about the Activity (PC-12 [6]) of the same molecule?
A: Its Activity is “Active”.

Q: And the Activity (COS-7 [7])?
A: The Activity was “inactive”.

Q: What about the Activity (COS-7 [8]) of the same molecule?
A: The Activity was “Active”.

Q: And the Activity (PC-12 [9])?
A: The Activity was “inactive”.

Q: What about the Activity (COS-7 [10]) of the same molecule?
A: Its Activity is “inactive”.

Q: And the Activity (COS-7 [11])?
A: The Activity was “Active”.

Q: `Clc1cccc(Cl)c1N=C1NCCN1` [CLONIDINE] was tested. Which Activity (SK-N-MC [12]) did it give?
A: The Activity was “Non-toxic”.

Q: For `CCCCc1oc2ccccc2c1C(=O)c1cc(I)c(OCCN(CC)CC)c(I)c1` [AMIODARONE], which Activity (SK-N-SH (Homo sapiens)) is on record?
A: The Activity was “Active”.

Q: What about the Activity (SK-N-MC [12]) of the same molecule?
A: Its Activity is “Non-toxic”.

Q: What does the source list for `Clc1cccc(Cl)c1NC1=NCCN1`?
A: Activity (Danio rerio [13]): Active; Activity (Danio rerio [14]): inactive; Activity (SK-N-MC [15]): Active; Activity (SK-N-SH (Homo sapiens)): Active; Activity (Danio rerio [16]): Active; Activity (Danio rerio [17]): Active; Activity (Mus musculus): inactive; Activity (SK-N-SH [18]): inactive

Q: `CCCC(=O)Nc1ncnc2c1ncn2[C@@H]1O[C@@H]2COP(=O)(O)O[C@H]2[C@H]1OC(=O)CCC` was tested. Which Activity (SK-N-SH [19]) did it give?
A: The Activity was “inactive”.

Q: What about the Activity (PC-12 [20]) of the same molecule?
A: The Activity was “inactive”.

Q: Which Activity (COS-7 [21]) does the source give for `O=C(Nc1ncnc2c1ncn2[C@@H]1O[C@@H]2COP(=O)(O)O[C@H]2[C@H]1O)c1ccccc1` here?
A: The Activity was “Active”.

Q: Which Activity (SK-N-SH (Homo sapiens)) does the source give for `COCCOC(=O)C1=C(C)NC(C)=C(C(=O)OC(C)C)C1c1cccc([N+](=O)[O-])c1` (stereo not drawn) [NIMODIPINE] here?
A: Its Activity is “Active”.

Q: What about the Activity (SK-N-MC [12]) of the same molecule?
A: Its Activity is “Non-toxic”.
